Source: ChEMBL document CHEMBL4732138, “Evaluation of the Structure-Activity Relationship of Microtubule-Targeting 1,2,4-Triazolo[1,5-a]pyrimidines Identifies New Candidates for Neurodegenerative Tauopathies” (J Med Chem, 2021)

Experiments:
Tubulin (Homo sapiens) [1] = molecular target: T1, Tubulin (Homo sapiens) (UniProt P68371+Q9H4B7+P0DPH7+P68366+Q13509+Q71U36+P04350+Q3ZCM7+P07437+P68363+Q9BQE3+Q6PEY2+Q13885+Q9BVA1+Q9BUF5); assay: Stabilization of microtubules in human QBI293 cells assessed as fold change in acetylated tubulin levels at 1 uM after 4 hrs by ELISA relative to DMSO; assay type: cell-based
How it was run: (§1)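 QBI293 cells were grown in DMEM with 10% FBS, 2 mM L-glutamine and penicillin/streptomycin, then plated at 6 × 10^5 cells/well and left overnight. Medium was replaced with fresh medium holding vehicle (DMSO) or compound, and cells were incubated 4 h. Whole-cell extract supernatants were protein-normalized by BCA assay. AcTub and α-tubulin were quantified by ELISA against standard curves. Values are fold-change over DMSO, analysed by one-way ANOVA.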

Tubulin (Homo sapiens) [2] = molecular target: T1, Tubulin (Homo sapiens); assay: Stabilization of microtubules in human QBI293 cells assessed as fold change in acetylated tubulin levels at 10 uM after 4 hrs by ELISA relative to DMSO; assay type: cell-based; how it was run: as §1
Tubulin (Homo sapiens) [3] = molecular target: T1, Tubulin (Homo sapiens); assay: Stabilization of microtubules in human QBI293 cells assessed as fold change in alpha tubulin levels at 1 uM after 4 hrs by ELISA relative to DMSO; assay type: cell-based; how it was run: as §1
Tubulin (Homo sapiens) [4] = molecular target: T1, Tubulin (Homo sapiens); assay: Stabilization of microtubules in human QBI293 cells assessed as fold change in alpha tubulin levels at 10 uM after 4 hrs by ELISA relative to DMSO; assay type: cell-based; how it was run: as §1
Tubulin (Homo sapiens) [5] = molecular target: T1, Tubulin (Homo sapiens); assay: Stabilization of microtubules in human QBI293 cells assessed as fold change in acetylated tubulin levels at 1 uM after 4 hrs by ELISA relative to cevipabulin; assay type: cell-based
Tubulin (Homo sapiens) [6] = molecular target: T1, Tubulin (Homo sapiens); assay: Stabilization of microtubules in human QBI293 cells assessed as fold change in acetylated tubulin levels at 10 uM after 4 hrs by ELISA relative to cevipabulin; assay type: cell-based
[7] = n-octanol-water distribution coefficient, log D of the compound at pH 7.4 by shake flask method; assay type: physicochemical
How it was run: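 Distribution coefficient between n-octanol and water at pH 7.4, measured by shake-flask method.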

Tubulin (Homo sapiens) [8] = molecular target: T1, Tubulin (Homo sapiens); assay: Stabilization of microtubules in human QBI293 cells assessed as decrease in alpha-tubulin levels at 1 to 10 uM after 4 hrs by ELISA relative to control; assay type: cell-based; design: scale not given: the % may be the effect or the level left; settings: dose 1-10 µM
How it was run: (§2)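 QBI293 cells are grown in DMEM with 10% FBS, 2 mM L-glutamine and penicillin/streptomycin, plated at 6 × 10^5 cells/well and incubated overnight. […] Acetyl- and total α-tubulin in whole-cell extract supernatants are measured by ELISA against standard curves, with protein by BCA. Values are fold-change over DMSO; AcTub is also given relative to 100 nM cevipabulin positive control. Significance is by one-way ANOVA.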

Tubulin (Homo sapiens) [9] = molecular target: T1, Tubulin (Homo sapiens); assay: Stabilization of microtubules in human QBI293 cells assessed as increase in acetylated tubulin levels after 4 hrs by ELISA; assay type: cell-based; how it was run: as §2
[10] = n-octanol/water, read-out: logD

SMILES | fold change (FC) (Tubulin (Homo sapiens) [1]) | fold change (FC) (Tubulin (Homo sapiens) [2]) | fold change (FC) (Tubulin (Homo sapiens) [3]) | fold change (FC) (Tubulin (Homo sapiens) [4]) | fold change (FC) (Tubulin (Homo sapiens) [5]) | fold change (FC) (Tubulin (Homo sapiens) [6]) | logD [7, 10] | logD ([7]; octanol/water) | Activity (Tubulin (Homo sapiens) [8]) | Activity (Tubulin (Homo sapiens) [9])
CC(C)[C@@H](C)Nc1c(-c2c(F)cccc2F)c(Cl)nc2ncnn12 | 4.36 | 4.88 | 1 | 0.96 | 0.96 | 1.07 | 3.16 |  |  | 
CO[C@H]1C[C@H]2CC[C@@H](C1)N2c1c(-c2c(F)cc(C#N)cc2F)c(Cl)nc2ncnn12 | 2.61 | 4.32 | 0.99 | 1 | 0.64 | 1.06 | 2.74 |  |  | 
CC(C)[C@@H](C)Nc1c(-c2ccc(C#N)cc2F)c(Cl)nc2ncnn12 (stereo in doubt; 68) |  |  |  |  |  |  |  | 2.67 |  | 
CSc1cc(F)c(-c2c(Cl)nc3ncnn3c2N[C@@H](C)C(F)(F)F)c(F)c1 | 1.75 | 2.23 | 0.88 | 0.56 | 0.27 | 0.35 |  |  | > 15% | 
CC(C)[C@@H](C)Nc1c(-c2ccc(C#N)cc2F)c(Cl)nc2ncnn12 (stereo in doubt; 67) |  |  |  |  |  |  | 2.9 |  |  | 
C[C@H](Nc1c(-c2c(F)cc(OCCCO)cc2F)c(Cl)nc2ncnn12)C(F)(F)F |  |  |  |  |  |  |  |  | > 15% | 
Fc1cc(F)c(-c2c(Cl)nc3ncnn3c2N2CCCCCCC2)c(F)c1 | 3.7 | 7.16 | 1.01 | 1.28 | 0.36 | 0.7 |  |  |  | Dose-dependent effect
C[C@H](Nc1c(-c2c(F)cc(C#N)cc2F)c(Cl)nc2ncnn12)C(F)(F)F | 1.9 | 3.56 | 0.94 | 0.95 | 0.27 | 0.51 |  |  |  | Dose-dependent effect
CC(C)CNc1c(-c2c(F)cc(F)cc2F)c(Cl)nc2ncnn12 | 1.63 | 2.28 | 1.3 | 0.99 | 0.38 | 0.53 |  |  |  | Dose-dependent effect
C[C@H](Nc1c(-c2ccccc2F)c(Cl)nc2ncnn12)C(F)(F)F | 1.73 | 3.56 | 1.09 | 1.05 | 0.13 | 0.26 |  |  |  | Dose-dependent effect
C[C@H](Nc1c(-c2c(F)cc(O)cc2F)c(Cl)nc2ncnn12)C(F)(F)F | 1.22 | 4.11 | 0.84 | 0.57 | 0.23 | 0.77 |  |  | > 15% | 
Cc1cc(F)c(-c2c(Cl)nc3ncnn3c2N[C@@H](C)C(F)(F)F)c(F)c1 | 1.62 | 2.73 | 0.99 | 0.78 | 0.28 | 0.48 |  |  | > 15% | 
C[C@H](Nc1c(-c2c(F)cccc2F)c(Cl)nc2ncnn12)C(F)(F)F | 2.2 | 5.28 | 1.06 | 1.02 | 0.16 | 0.39 |  |  |  | Dose-dependent effect
CO[C@H]1C[C@H]2CC[C@@H](C1)N2c1c(-c2c(F)cc(F)cc2F)c(Cl)nc2ncnn12 | 3.65 | 7.43 | 1.12 | 1.38 | 0.54 | 1.11 | 3.38 |  |  | Dose-dependent effect
Fc1cc(F)c(-c2c(Cl)nc3ncnn3c2NCc2ccccc2)c(F)c1 | 1.05 | 1.49 | 1 | 1.06 | 0.16 | 0.22 |  |  |  | Dose-dependent effect
Fc1cc(F)c(-c2c(Cl)nc3ncnn3c2N2CCCCC2)c(F)c1 | 2.21 | 5.84 | 1.23 | 1.2 | 0.13 | 0.33 |  |  |  | Dose-dependent effect
CC(C)[C@@H](C)Nc1c(-c2ccccc2F)c(Cl)nc2ncnn12 | 0.95 | 2.1 | 1 | 1.04 | 0.2 | 0.43 | 2.95 |  |  | 
CC(CF)Nc1c(-c2c(F)cc(F)cc2F)c(Cl)nc2ncnn12 (stereo not drawn) | 1.32 | 1.5 | 0.92 | 1.09 | 0.3 | 0.35 |  |  |  | Dose-dependent effect
Fc1cc(F)c(-c2c(Cl)nc3ncnn3c2N2CCCC2)c(F)c1 | 1.14 | 2.74 | 1.12 | 1.18 | 0.07 | 0.16 |  |  |  | Dose-dependent effect
C[C@H](Nc1c(-c2ccc(F)c(F)c2)c(Cl)nc2ncnn12)C(F)(F)F | 1.85 | 4.76 | 1.01 | 1.13 | 0.05 | 0.12 |  |  |  | Dose-dependent effect
Fc1cc(F)c(-c2c(Cl)nc3ncnn3c2NC2CCCC2)c(F)c1 | 2.03 | 4.83 | 1.03 | 0.98 | 0.27 | 0.45 |  |  |  | Dose-dependent effect
CC(C)Nc1c(-c2c(F)cc(F)cc2F)c(Cl)nc2ncnn12 | 1.15 | 2.01 | 0.92 | 0.98 | 0.15 | 0.27 |  |  |  | Dose-dependent effect
C[C@@H](Nc1c(-c2c(F)cc(F)cc2F)c(Cl)nc2ncnn12)C(F)(F)F | 1.39 | 2.47 | 1.23 | 1.47 | 0.24 | 0.43 |  |  |  | Dose-dependent effect
COc1cc(F)c(-c2c(Cl)nc3ncnn3c2N[C@@H](C)C(F)(F)F)c(F)c1 | 3.16 | 2.07 | 0.72 | 0.51 | 0.64 | 0.42 |  |  | > 15% | 
C[C@H](Nc1c(-c2c(F)cc(Cl)cc2F)c(Cl)nc2ncnn12)C(F)(F)F | 1.88 | 4.28 | 0.93 | 0.81 | 0.31 | 0.7 |  |  | > 15% | 
C[C@@H](Nc1c(-c2ccc(C#N)cc2F)c(Cl)nc2ncnn12)C(C)(C)C | 4.41 | 7.67 | 0.86 | 0.93 | 0.71 | 1.24 | 2.86 |  |  | 
C[C@H](Nc1c(-c2ccc(F)c(F)c2F)c(Cl)nc2ncnn12)C(F)(F)F | 1.5 | 4.28 | 1.11 | 0.88 | 0.12 | 0.34 |  |  |  | Dose-dependent effect
C[C@H](Nc1c(-c2ccc(F)cc2)c(Cl)nc2ncnn12)C(F)(F)F | 1.05 | 2.41 | 1.04 | 1.13 | 0.07 | 0.16 |  |  |  | Dose-dependent effect
N#Cc1ccc(-c2c(Cl)nc3ncnn3c2N2CCCCCC2)c(F)c1 | 7.17 | 12.6 | 1.04 | 0.99 | 0.55 | 0.97 | 3.15 |  |  | 
Fc1cc(F)c(-c2c(Cl)nc3ncnn3c2NC2CCCCC2)c(F)c1 | 1.13 | 3.51 | 1.07 | 0.99 | 0.07 | 0.23 |  |  |  | Dose-dependent effect
